Activity calls are given as the source filed them. The rule behind the calls is not given here.
What was measured:
[1] = biological target: GTPase HRas (Homo sapiens) (UniProt P01112); test: Binding affinity to H-Ras(1-166) expressed in BL21 De3 Escherichia coli by isothermal titration calorimetric study
[2] = Chemical stability at neutral pH by HPLC analysis; type: physicochemical
Summary of the method: (§1)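 Stability assessed by TLC and HPLC after storage at neutral pH for months.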

[3] = biological target: GTPase HRas (Homo sapiens) (UniProt P01112); test: Binding affinity to hexa-histidine tagged H-Ras.GDP(1-166) expressed in BL21 De3 Escherichia coli by NMR binding experiment
NIH3T3 [4] = test: Antiproliferative activity against mouse NIH/3T3 cells assessed as morphological changes at 150 uM after 48 hrs; type: functional, cell-based
[5] = biological target: GTPase HRas (Homo sapiens) (UniProt P01112); test: Binding affinity to H-Ras expressed in BL21 De3 Escherichia coli assessed as damage to protein structure by circular dichroism
NIH3T3 [6] = test: Antiproliferative activity against mouse NIH/3T3 cells at 450 uM after 24 hrs by coulter counter; type: functional, cell-based
[7] = Solubility in TRIS buffer; type: physicochemical
[8] = biological target: T1, Ras-specific guanine nucleotide-releasing factor 1 (Homo sapiens) (UniProt Q13972); test: Inhibition of GST-tagged Ras-GRF1-catalyzed exchange of bound GDP on histidine-tagged recombinant H-Ras expressed in Escherichia coli M15 at 100 uM by luminescence spectrometry
T1 sequence (whole entry): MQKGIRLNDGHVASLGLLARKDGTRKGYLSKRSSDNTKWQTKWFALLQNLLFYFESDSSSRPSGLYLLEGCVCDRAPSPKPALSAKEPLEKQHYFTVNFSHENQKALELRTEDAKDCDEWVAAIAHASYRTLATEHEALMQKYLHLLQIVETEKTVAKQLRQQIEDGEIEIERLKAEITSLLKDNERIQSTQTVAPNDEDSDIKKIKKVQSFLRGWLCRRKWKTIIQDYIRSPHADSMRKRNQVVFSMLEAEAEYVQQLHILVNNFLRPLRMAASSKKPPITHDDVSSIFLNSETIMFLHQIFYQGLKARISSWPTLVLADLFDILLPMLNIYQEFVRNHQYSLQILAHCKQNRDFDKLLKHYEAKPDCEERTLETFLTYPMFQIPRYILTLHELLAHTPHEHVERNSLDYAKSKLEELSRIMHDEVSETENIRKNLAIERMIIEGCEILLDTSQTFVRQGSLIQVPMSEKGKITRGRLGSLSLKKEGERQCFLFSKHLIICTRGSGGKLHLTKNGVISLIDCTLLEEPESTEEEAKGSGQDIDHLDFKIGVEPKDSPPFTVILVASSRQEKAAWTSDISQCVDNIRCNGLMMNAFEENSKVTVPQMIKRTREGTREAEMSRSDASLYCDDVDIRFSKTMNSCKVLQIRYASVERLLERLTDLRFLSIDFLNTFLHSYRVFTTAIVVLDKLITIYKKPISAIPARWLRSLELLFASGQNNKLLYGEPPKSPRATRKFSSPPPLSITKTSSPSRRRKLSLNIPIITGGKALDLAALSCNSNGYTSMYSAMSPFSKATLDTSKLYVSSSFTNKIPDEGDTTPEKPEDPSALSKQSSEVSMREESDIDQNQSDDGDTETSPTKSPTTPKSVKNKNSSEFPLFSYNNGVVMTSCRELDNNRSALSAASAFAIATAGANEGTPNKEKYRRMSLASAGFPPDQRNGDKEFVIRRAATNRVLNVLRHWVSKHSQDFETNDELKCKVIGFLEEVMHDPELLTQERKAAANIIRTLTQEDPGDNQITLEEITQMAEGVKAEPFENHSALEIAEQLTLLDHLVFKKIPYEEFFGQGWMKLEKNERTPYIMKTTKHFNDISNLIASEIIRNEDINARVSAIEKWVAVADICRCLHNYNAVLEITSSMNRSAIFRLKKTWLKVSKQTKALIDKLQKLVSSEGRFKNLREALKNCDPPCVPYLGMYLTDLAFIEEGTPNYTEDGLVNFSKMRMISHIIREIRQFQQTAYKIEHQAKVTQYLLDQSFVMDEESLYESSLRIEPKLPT
Summary of the method: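 GDP-to-mantGDP exchange measured on 0.25 µM H-Ras·GDP with […] mantGDP and 0.0625 µM RasGRF1, with compound at 0, 50, 100, 250 or 500 µM. Fluorescence read every second for at least 1500 s. Initial rate taken as first derivative at time 0 and normalized to the no-compound control set at 100. Mean of at least three independent experiments.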

[9] = Chemical stability at neutral pH by TLC analysis; type: physicochemical; summary of the method: as §1
[10] = Solubility in water; type: physicochemical; details: buffer
[11] = biological target: GTPase HRas (Homo sapiens) (UniProt P01112); test: Binding affinity to H-Ras expressed in BL21 De3 Escherichia coli assessed as induction of protein denaturation by circular dichroism
NIH3T3 [12] = test: Antiproliferative activity against mouse NIH/3T3 cells at 150 uM after 24 hrs by coulter counter; type: functional, cell-based

GTPase HRas (Homo sapiens), sequence (P01112 whole entry, looked up): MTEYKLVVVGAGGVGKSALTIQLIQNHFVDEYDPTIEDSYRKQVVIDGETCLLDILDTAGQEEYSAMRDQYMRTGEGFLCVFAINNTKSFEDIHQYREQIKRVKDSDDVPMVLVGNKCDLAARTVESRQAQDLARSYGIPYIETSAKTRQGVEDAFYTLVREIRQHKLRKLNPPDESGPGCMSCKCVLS

OC[C@H]1O[C@@H](N(Cc2ccc(O)c(O)c2)OCc2ccccc2)[C@H](O)[C@@H](O)[C@@H]1O
Activity [1]: 37 µM | Stability [2]: Stable | Activity [3]: Active | Activity (NIH3T3 [4]): Active | Activity [5]: inactive | Activity (NIH3T3 [6]): Active | solubility [7]: Soluble | inhibition [8]: 50% | Stability [9]: Stable | solubility [10]: Soluble | Activity [11]: inactive | Activity (NIH3T3 [12]): Active
